The values that follow come from ChEMBL document CHEMBL5712910, “Histone methyltransferases EHMT1 and EHMT2 (GLP/G9A) maintain PARP inhibitor resistance in high-grade serous ovarian carcinoma” (Clin Epigenetics, 2019).

In test [1] the test system is Olaparib-resistant PEO1. Nature of the test: Induction of cell cycle arrest in human Olaparib-resistant PEO1 cells assessed as accumulation of cells in G1 phase pretreated for 72 hrs by UNC0642 follwed by compound addition at 3 uM incubated for 72 hrs in presence of UNC0642 by propidium iodide staining based flow cytometry analysis (reference value: 52.9%). The class given is functional.

The test system of test [2] is Olaparib-resistant PEO1. The test is described as follows: Induction of cell cycle arrest in human Olaparib-resistant PEO1 cells assessed as accumulation of cells in G2 phase pretreated for 72 hrs by vehicle follwed by compound addition at 3 uM incubated for 72 hrs by propidium iodide staining based flow cytometry analysis (reference value: 20.7 %). The class given is functional.

Test [3] has as its system Olaparib-resistant PEO1. Nature of the test: Inhibition of EHMT1/2 in human Olaparib-resistant PEO1 cells assessed as Cyclin A protein level in presence of UNC0642 at 3 uM for 72 hrs by immunoblot analysis. Format: functional, cell-based. The procedure, abridged: (§1)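 PEO1-OR cells were treated with olaparib and/or UNC0642 as for the cell-cycle experiment. Total RIPA lysates were immunoblotted for cell-cycle proteins, and band intensity was normalized to actin, relative to the non-pretreated control.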

The next test concerns Ovarian carcinoma cell. Nature of the test: Antitumor activity against patient derived primary High-grade serous ovarian cancer cell ascite cells xenografted in NSG mouse assessed as upregulation of EHMT1 protein level in tumor administrated once daily for 21 days by immunoblot analysis. Format: functional, cell-based. The note with it: Homo sapiens, time 21.0 day.
Test [4] has as its system Olaparib-resistant PEO1. The test is described as follows: Induction of cell cycle arrest in human Olaparib-resistant PEO1 cells assessed as accumulation of cells in G2 phase pretreated for 72 hrs by UNC0642 follwed by compound addition at 3 uM incubated for 72 hrs in presence of UNC0642 by propidium iodide staining based flow cytometry analysis (reference value: 23.2 %). Format: functional.

Test [5] concerns Olaparib-resistant PEO1. The test is described as follows: Induction of cell cycle arrest in human Olaparib-resistant PEO1 cells assessed as accumulation of cells in S phase pretreated for 72 hrs by vehicle follwed by compound addition at 3 uM incubated for 72 hrs by propidium iodide staining based flow cytometry analysis (reference value: 21.5%). Format: functional.
The test system of test [6] is Olaparib-resistant PEO1. Nature of the test: Induction of apoptosis in human Olaparib-resistant PEO1 cells assessed as total apoptotic cells with EHMT1/2 double knockdown in presence of UNC0642 at 3 uM by annexin-V/propidium iodide staining based flow cytometry analysis relative to control. The class given is functional, cell-based.
Test [7] concerns Olaparib-resistant PEO1. The test is described as follows: Inhibition of EHMT1/2 in human Olaparib-resistant PEO1 cells assessed as Cyclin B1 protein level in presence of UNC0642 at 3 uM for 72 hrs by immunoblot analysis. Format: functional, cell-based. The procedure, abridged:
as §1

Calls of active or inactive are those of the source. The calls are words filed in the database; no cut-off is given here.

As for `O=C(c1cc(Cc2n[nH]c(=O)c3ccccc23)ccc1F)N1CCN(C(=O)C2CC2)CC1` [OLAPARIB], the Activity is listed as 46.6% with Olaparib-resistant PEO1 [1], 26.5% in the test with Olaparib-resistant PEO1 [2], 25.4% in the test on Olaparib-resistant PEO1 [4] and 24.2% in the test with Olaparib-resistant PEO1 [5]. The outcome in the test with Olaparib-resistant PEO1 [3], with Ovarian carcinoma cell and in the test with Olaparib-resistant PEO1 [7] was Active. The result with Olaparib-resistant PEO1 [6] was inactive.
